Screens: PubChem, Broad Institute
RAD52 inh: RAD52 DNA annealing inhibitors, primary screen, biochemical, FRET, single point, set 2. DNA repair protein RAD52 homolog (Homo sapiens), P43351. recombinant RAD52 DNA annealing, FRET fluorescence. inhibition, % at 18.7 µM. hit rate 0.46% among 360,000. AID 651710, 2012;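 active means every replicate showing at least 50% inhibition; inconclusive means mean inhibition at least 50% but not in every replicate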
RAD54 branch: inhibitors of human RAD54 branch migration, primary screen, biochemical, fluorescence, single point. RAD54 Holliday junction branch migration, FAM/BHQ fluorescence. hit rate 0.14% among 360,000. inhibition, % at 10.4 µM. AID 602329, 2012;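 active means mean normalized replicate activity at least 40 and at least half of replicates scoring 40 or more; inconclusive means only one of the two criteria met; inactive means mean below 40 and under half of replicates reaching 40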;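 further: inhibitors cause a drop in the FAM fluorescence signal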
Ecoli rRNA inh: reduced GFP signal of wild-type E. coli, primary screen, bacterial rRNA inhibitor project, GFP/RFP fluorescence, OD600, single point; E. coli WT GFP vs humanized-ribosome RFP mutants, 24 h; active compounds read low; DMSO median 0, no signal -100; GFP signal change (wild-type ribosome), % (no concentration beside the values); hit rate 1.6% among 350,000;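 active means significant combined selectivity score with lowered wild-type GFP, culture density cut under 30%, mutant RFP and density less affected; inactive means any of these conditions unmet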
PglD inh: C. jejuni PglD acetyltransferase inhibitors, primary screen, biochemical, DTNB colorimetric, single point; purified PglD enzyme, DTNB colorimetric CoA detection; hit rate 0.098% among 360,000; AID 602405, 2012; UDP-N-acetylbacillosamine N-acetyltransferase PglD (Campylobacter jejuni); inhibition, % at 12.5 µM; in the data active means inhibition above about 16%, passing the limit was not always enough; inconclusive means no clear call, values can overlap the other calls
Cneo AK release: Cryptococcus neoformans cell lysis inducers, primary screen, AK release luminescence, single concentration | C. neoformans lysis, adenylate kinase release luminescence, 4 h; normalised: neutral wells 0, clomiphene wells 100 | lysis activity, % at 15 µM | hit rate 0.2% among 360,000;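 active means mean lysis activity across replicates of at least 80%, whatever share of replicates individually reach that level; inactive means mean lysis activity below 80%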
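Test system: log-phase Cryptococcus neoformans yeast cells; Quantity: yeast cell density of 5 × 10^6 cells/mL; Buffer or medium: YPD; Doses: single compound concentration per well; Timing: 4 h at 37 °C static, read 1 h later; Measured by: AK luminescence; Read-out basis: lysis from increased AK signal; Control set: Clomiphene as positive control.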
DNA binder FP: DNA-binding compounds via dye displacement, dose response, artefact control for RAD52 inhibitor project, biochemical, fluorescence polarization, cherry-pick. shares compounds with RAD52 inh. Salmon sperm DNA/acridine orange FP displacement. AC50, µM. hit rate 8% among 1,000. AID 652128, 2013;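 active means fitted half-maximal concentration for signal loss at or below twice the highest dose tested, in every separate run, actives reach about 64 µM in these data; inconclusive means runs disagree, or flat partial signal loss, or poor fit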
Large screens that a line does not name were inactive (follow-up assays come after a bar, where shown). This is a sample that favours compounds with a hit; in the whole collection about 1.9% have one here.

COc1cccc(CN2[C@H](CO)[C@@H](c3ccccc3)C23CN(C(=O)C2CCC2)C3)c1	none (no result: RAD54 branch, PglD inh, Cneo AK release)
CCN(CC)CCCNC(=O)c1csc(Nc2cccc3ccccc23)n1	RAD52 inh 92 | DNA binder FP inactive
C#CCOCCOCCOCCNc1nc(N2CCN(C(=O)CCCCCCCCCCNC(=O)[C@H](CCCCN)n3cc(CCO)nn3)CC2)nc(N2CCN(C(=O)CCCCCCCCCCNC(=O)[C@H](CCCCN)n3cc(CCCC(=O)O)nn3)CC2)n1	RAD52 inh 52, Ecoli rRNA inh -40 | DNA binder FP inactive
CN1CCN(c2ccc(CNC[C@H]3O[C@@H](n4cnc5c(=O)[nH]c(N)nc54)[C@H](O)[C@@H]3O)c(F)c2)CC1	RAD52 inh 82 | DNA binder FP inactive
C#CCOCCOCCOCCNc1nc(N2CCN(C(=O)[C@H](CO)n3cc([C@@H](N)C(C)C)nn3)CC2)nc(N2CCN(C(=O)[C@H](CCCCN)n3cc([C@@H](N)[C@H](C)CC)nn3)CC2)n1	RAD52 inh 61 | DNA binder FP inactive
COc1ccc(NC(=O)N2CC(=O)N3[C@H](C2)[C@H](c2ccc(Br)cc2)[C@@H]3CO)cc1	none (no result: RAD54 branch, PglD inh, Cneo AK release)
C[C@H]1CN(C)C(=O)c2cccnc2O[C@@H]1CN(C)C	none (no result: RAD52 inh, RAD54 branch, PglD inh, Cneo AK release)
CCN(CC)S(=O)(=O)c1ccc(NC=C(C#N)C#N)cc1	none
C[C@H](CO)N1C[C@H](C)[C@@H](CN(C)C(=O)N[C@H](C)c2ccccc2)OCc2ccccc2-c2c(n(C)c3ccccc23)C1=O	none
CCC(=O)N1CC2(CN(Cc3nccs3)C2)c2c(n(C)c3cc(OC)ccc23)[C@@H]1CO	none (no result: RAD52 inh, RAD54 branch, PglD inh, Cneo AK release)
COc1ccccc1-c1cn(CC[C@H]2CC[C@H](NC(=O)Cc3ccccn3)[C@@H](CO)O2)nn1	none
CCCC(=O)N1CC2(C1)CN(S(C)(=O)=O)[C@H](CO)c1c2c2ccc(OC)cc2n1C	none (no result: RAD54 branch, PglD inh, Cneo AK release)
CN(C)CC(=O)N1[C@@H](CO)[C@H](c2ccccc2)C12CN(C(=O)c1ccc(F)cc1)C2	none (no result: RAD52 inh, RAD54 branch, PglD inh, Cneo AK release)
C#CCOCCOCCOCCNc1nc(N2CCN(C(=O)[C@H](CCCCN)n3cc([C@@H](N)C(C)CC)nn3)CC2)nc(N2CCN(C(=O)[C@H](Cc3ccc(O)cc3)n3cc([C@@H](N)CC(C)C)nn3)CC2)n1 (stereo not given in full)	RAD52 inh 92 | DNA binder FP inactive
CN1CCN(CCCC(=O)c2ccc(C3CCCC3)cc2)CC1	RAD52 inh 68 (no result: RAD54 branch, PglD inh, Cneo AK release) | DNA binder FP inactive
CCc1ccc2nc(N(CCCN(C)C)C(=O)c3ccc(S(=O)(=O)N4CCCc5ccccc54)cc3)sc2c1	RAD52 inh 71 | DNA binder FP inactive
c1ccc(C2C/C(=N\N3CCOCC3)c3ccccc3O2)cc1 (stereo not given)	none
CN(C)CCCN(C(=O)/C=C/c1cccs1)c1nc2ccc(F)cc2s1	RAD52 inh 58.4 | DNA binder FP inactive
CCN1CCN(Cc2ccc(NC(=O)c3cc(NC(=O)c4cncc(-c5ccc(C#N)cc5)c4)cc(OC)c3)cc2C(F)(F)F)CC1	RAD52 inh 87 | DNA binder FP inactive
CCN1CCN(CCCNC(=O)C2CCN(c3nnc(-n4c(C)ccc4C)s3)CC2)CC1	RAD52 inh 72.7 | DNA binder FP inactive
CCCS(=O)(=O)Nc1ccc(Nc2c3ccccc3nc3ccccc23)c(OC)c1	RAD52 inh 64.0 (no result: RAD54 branch, PglD inh, Cneo AK release) | DNA binder FP inconclusive
C[C@@H]1CCCCO[C@@H](CN(C)S(=O)(=O)c2ccc(Cl)cc2)[C@H](C)CN([C@H](C)CO)C(=O)c2cc(NC(=O)Nc3ccc(F)cc3)ccc2O1	none
CC1(C)CC(Nc2ccc(Nc3ccccc3)cc2)CC(C)(C)N1	RAD52 inh 100 (no result: RAD54 branch, PglD inh, Cneo AK release) | DNA binder FP inactive
O=C(C[C@@H]1C=C[C@@H](NC(=O)Nc2cc(F)ccc2F)[C@@H](CO)O1)NCCCN1CCOCC1	none
Cc1cc(C)n(-c2nc(NCCN(C)C)c3c4c(sc3n2)CCCC4)n1	RAD52 inh 83 (no result: RAD54 branch, PglD inh, Cneo AK release) | DNA binder FP inactive
CCC[C@@H](CN1CCC[C@H]1CN1C(N)=NC[C@H]1CC(C)C)N1C[C@@H](Cc2ccccc2)N(CCc2ccc(Cl)c(Cl)c2)C1=N	RAD52 inh 64.9 | DNA binder FP inactive
CCC(=O)Nc1ccc2c(c1)C(=O)N(C)C[C@H](OC)[C@H](C)CN(CC1CC1)[C@@H](C)CO2	none
O=C(NC[C@H]1[C@H](c2ccccc2)[C@H](CO)N1C(=O)Cc1ccncc1)C1CCC1	none
